Source: ChEMBL document CHEMBL1158388, “Preparation of spermine conjugates with acidic retinoids with potent ribonuclease P inhibitory activity” (Eur J Med Chem, 2009)

Assay: Inhibition of Dictyostelium discoideum AX2 RNase P by double reciprocal plot
Method in brief: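 RNase P purified from D. discoideum wild-type cells; 37 °C reactions in buffer D (50 mM Tris/HCl pH 7.6, 10 mM NH4Cl, 5 mM MgCl2, 5 mM DTT) with 2–5 fmol in vitro labeled S. pombe pre-tRNASer transcript and 1.3 µg enzyme-fraction protein, 10% DMSO; stopped with formamide/EDTA dye. Ki from slopes of 1/v vs 1/[pre-tRNA] plots replotted against inhibitor concentration.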

**Q.** For `CC1=C(/C=C/C(C)=C/C=C/C(C)=C\C(=O)O)C(C)(C)CCC1` [ISOTRETINOIN], which Ki is on record?
**A.** Its Ki is 20 µM.

**Q.** For `COc1cc(C)c(/C=C/C(C)=C/C=C/C(C)=C/C(=O)NCCCNCCCCNCCCN)c(C)c1C` [N1-Acitretinylspermine], which Ki is on record?
**A.** Its Ki is 2.45 µM.

**Q.** Which Ki does the source give for `CC1=C(/C=C/C(C)=C/C=C/C(C)=C/C(=O)NCCCNCCCCNCCCN)C(C)(C)CCC1` here?
**A.** Its Ki is 2.4 µM.

**Q.** For `COc1cc(C)c(/C=C/C(C)=C/C=C/C(C)=C/C(=O)O)c(C)c1C` [ACITRETIN], which Ki is on record?
**A.** The Ki was 8 µM.

**Q.** For `C/C(=C\c1ccc(C(=O)O)cc1)c1ccc2c(c1)C(C)(C)CCC2(C)C`, which Ki is on record?
**A.** Its Ki is 45 µM.

**Q.** With `CC1=C(/C=C/C(C)=C/C=C/C(C)=C/CO)C(C)(C)CCC1` [RETINOL] as the compound, how does the Ki read?
**A.** The Ki was 1480 µM.

**Q.** For `CCOC(=O)c1ccc(/C=C(\C)c2ccc3c(c2)C(C)(C)CCC3(C)C)cc1` [AROTINOID], which Ki is on record?
**A.** Its Ki is 4350 µM.

**Q.** With `CCS(=O)(=O)c1ccc(/C=C(\C)c2ccc3c(c2)C(C)(C)CCC3(C)C)cc1` [ETAROTENE] as the compound, how does the Ki read?
**A.** Its Ki is 3600 µM.

**Q.** For `CC1=C(/C=C/C(C)=C/C=C/C(C)=C/C(=O)O)C(C)(C)CCC1` [TRETINOIN], which Ki is on record?
**A.** Its Ki is 15 µM.

**Q.** For `CC1=C(/C=C/C(C)=C/C=C/C(C)=C/C(=O)N(CCCN)CCCCN(CCCN)C(=O)/C=C(C)/C=C/C=C(C)/C=C/C2=C(C)CCCC2(C)C)C(C)(C)CCC1`, which Ki is on record?
**A.** Its Ki is 1.1 µM.
